Results from different studies.
Compare with care: the assays were run in different laboratories.
Sample: plasma
Route: oral

COc1ccc([C@@H]2CN(C(=O)[C@@H](O)CO)C[C@@]2(C)[C@@H](C)O)cc1OC1CN(c2ccc(C)cn2)C1
Vd/F (human; 0.1 mg, single dose, healthy volunteers): 23.8 L

CC(C)(C)OC[C@@H]1C(=O)NCCN1C(=O)C[C@H](N)Cc1cc(F)c(F)cc1F
Vd/F (male human; 5 mg, multiple doses, steady state): 1960 L

CO[C@H]1CC[C@H](N2C(=O)CNc3ncc(-c4ccc(C(C)(C)O)nc4)nc32)CC1
Vd/F (human; 60 mg, patients): 236 L

Cc1cc(Nc2cc(N3CCN(C)CC3)nc(/C=C/c3ccccc3)n2)n[nH]1
Vd/F (human; 120 mg/m², multiple doses, patients): 847 L

NC[C@@](O)(c1ccc(Cl)cc1)c1ccc(-c2cn[nH]c2)cc1
Vd/F (human; 5 mg, patients): 1400 L

COc1cc(C(=O)NC2CCN(C)CC2)c(F)cc1Nc1ncc(C(F)(F)F)c(Oc2cccc3c2C(=O)N(C)C3)n1
Vd/F (human; 50 mg, single dose, patients): 581 L

CCOc1cc([C@@H](CS(C)(=O)=O)N2C(=O)c3cccc(NC(C)=O)c3C2=O)ccc1OC
Vd/F (human; 30 mg, single dose, healthy volunteers): 141 L

c1cnc2ccc(Nc3nc(NC4CC4)c4nc[nH]c4n3)cc2c1
Vd/F (human; 400 mg/m², patients): 546 L

C[C@@]1(c2cc(NC(=O)c3ccc(C#N)cn3)ccc2F)C=CSC(N)=N1
Vd/F (human; 30 mg, single dose): 276 L

CC(C)(Sc1ccncc1-c1ccc(C#N)c2ccccc12)C(=O)O
Vd/F (male human; 2 mg, single dose, fasted, healthy volunteers): 394 L

C[C@@H](c1ccc2nccn2c1)n1nnc2ncc(-c3cnn(C)c3)nc21
Vd/F (human; 600 mg): 506 L

N#CN1C[C@H](n2nc(-c3ccc(Oc4ccc(Cl)cn4)cc3)c(C(N)=O)c2N)CCC12CC2
Vd/F (human; 600 mg, fasted): 1060 L

CCOc1cc2ncc(C#N)c(Nc3ccc(OCc4ccccn4)c(Cl)c3)c2cc1NC(=O)/C=C/[C@H]1CCCN1C
Vd/F (human; 80 mg, single dose): 4110 L
